Values after ≈ are worked out from the molar mass of the structure shown.
Assays:
Candida albicans [1] = experiment: Antifungal activity against itraconazole and fluconazole resistant Candida albicans ATCC 90819 after 48 hrs by broth dilution method; type: functional; settings: Candida albicans, ATCC 90819, 48 h
In short: (§1)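 CLSI M27-A3 broth microdilution with minor modifications. Overnight YPD culture grown at 35 °C, 200 rpm, adjusted to OD600 0.12, diluted in RPMI 1640 buffered to pH 7.0 with 0.165 M MOPS to a final 1–2 × 10^3 CFU/mL. Test compounds at 0.015–31.3 µg/mL, 48 h at 35 °C, DMSO <1.25%. […] Triplicate.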

Candida albicans [2] = experiment: Antifungal activity against Candida albicans ATCC 10231 after 48 hrs in the presence of 10% FBS by broth dilution method; type: functional; settings: ATCC 10231, 48 h
Candida albicans [3] = experiment: Antifungal activity against itraconazole and fluconazole susceptible Candida albicans ATCC MYA-2876 after 48 hrs by broth dilution method; type: functional; settings: Candida albicans, ATCC MYA-2876, 48 h
Aspergillus terreus = experiment: Antifungal activity against Aspergillus terreus ATCC MYA-3633 after 48 hrs by broth dilution method; type: functional; settings: Aspergillus terreus, ATCC MYA-3633, 48 h
In short: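 Molds tested per CLSI M38-A2. Spores were harvested from sporulating PDA cultures by filtering through glass wool and counted on a hemocytometer. Serial dilutions (0.03–31.3 µg/mL) were made in RPMI 1640 buffered to pH 7.0 with 0.165 M MOPS, final inoculum 5 × 10^5 CFU/mL.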

Candida albicans [4] = experiment: Antifungal activity against itraconazole and fluconazole resistant Candida albicans ATCC MYA-1003 after 48 hrs by broth dilution method; type: functional; settings: Candida albicans, ATCC MYA-1003, 48 h; in short: as §1
Candida albicans [5] = experiment: Antifungal activity against itraconazole and fluconazole susceptible Candida albicans ATCC MYA-2310 after 48 hrs by broth dilution method; type: functional; settings: Candida albicans, ATCC MYA-2310, 48 h
Candida albicans [6] = experiment: Antifungal activity against Candida albicans ATCC 64124 after 48 hrs by broth dilution method; type: functional; settings: Candida albicans, ATCC 64124, 48 h; in short: as §1
Aspergillus nidulans = experiment: Antifungal activity against Aspergillus nidulans ATCC 38163 after 48 hrs by broth dilution method; type: functional; settings: Aspergillus nidulans, ATCC 38163, 48 h
In short: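 A. nidulans run per CLSI M38-A2. PDA spores were filtered through glass wool and counted by hemocytometer. Test range 0.03–31.3 µg/mL in MOPS-buffered RPMI 1640 (pH 7.0), final 5 × 10^5 CFU/mL.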

Candida albicans [7] = experiment: Antifungal activity against Candida albicans ATCC 10231 after 48 hrs by broth dilution method; type: functional; settings: ATCC 10231, 48 h
Aspergillus flavus = experiment: Antifungal activity against Aspergillus flavus ATCC MYA-3631 after 48 hrs by broth dilution method; type: functional; settings: ATCC MYA-3631, 48 h
Candida parapsilosis = experiment: Antifungal activity against Candida parapsilosis ATCC 22019 after 48 hrs by broth dilution method; type: functional; settings: Lodderomyces parapsilosis, ATCC 22019, 48 h
Candida albicans [8] = experiment: Antifungal activity against itraconazole and fluconazole resistant Candida albicans ATCC MYA-1237 after 48 hrs by broth dilution method; type: functional; settings: Candida albicans, ATCC MYA-1237, 48 h; in short: as §1
Pichia kudriavzevii = experiment: Antifungal activity against Candida krusei ATCC 6258 after 48 hrs by broth dilution method; type: functional; settings: Pichia kudriavzevii, ATCC 6258, 48 h
In short: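 Yeasts tested per CLSI M27-A3 with minor changes. An overnight YPD culture (35 °C, 200 rpm) was adjusted to OD600 0.12 and diluted in MOPS-buffered RPMI 1640 (pH 7.0) to a final 1–2 × 10^3 CFU/mL. Compounds 0.015–31.3 µg/mL, DMSO <1.25%.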

Nakaseomyces glabratus = experiment: Antifungal activity against Candida glabrata ATCC 2001 after 48 hrs by broth dilution method; type: functional, CBS 138; settings: Nakaseomyces glabratus, CBS 138, 48 h
[9] = Aqueous solubility of the compound; type: physicochemical; settings: buffer
[10] = Solubility of the compound in DMSO; type: physicochemical

C[C@@H]1[C@H](O)[C@@H](C)/C=C/C=C/C=C/C=C/C=C/C=C/C=C/[C@H](O[C@@H]2O[C@H](C)[C@@H](O)[C@H](N)[C@@H]2O)C[C@@H]2O[C@](O)(C[C@@H](O)C[C@@H](O)[C@H](O)CC[C@@H](O)C[C@@H](O)CC(=O)O[C@H]1C)C[C@H](O)[C@H]2C(=O)O [AMPHOTERICIN B]
MIC (Candida albicans [1]): 1.1 µM (≈ 1.02 µg/mL)
MIC (Candida albicans [2]): 7.8 µg/mL

CN1CCN(CC(O)(Cn2cncn2)c2ccc(F)cc2F)CC1 (stereo unspecified)
MIC (Candida albicans [3]): 23.1 µM (≈ 7.79 µg/mL)
MIC (Aspergillus terreus): 92.8 µM (≈ 31.3 µg/mL)
MIC (Candida albicans [4]): 92.8 µM (≈ 31.3 µg/mL)
MIC (Candida albicans [5]): 23.1 µM (≈ 7.79 µg/mL)
MIC (Candida albicans [6]): 92.8 µM (≈ 31.3 µg/mL)
MIC (Aspergillus nidulans): 2.9 µM (≈ 0.978 µg/mL)
MIC (Candida albicans [1]): 92.8 µM (≈ 31.3 µg/mL)
MIC (Candida albicans [7]): 23.1 µM (≈ 7.79 µg/mL)
MIC (Aspergillus flavus): 92.8 µM (≈ 31.3 µg/mL)
MIC (Candida parapsilosis): 2.9 µM (≈ 0.978 µg/mL)
MIC (Candida albicans [8]): 92.8 µM (≈ 31.3 µg/mL)
MIC (Pichia kudriavzevii): 46.2 µM (≈ 15.6 µg/mL)
MIC (Nakaseomyces glabratus): 92.8 µM (≈ 31.3 µg/mL)

CN1CCNCC1 [METHYLPIPERAZINE]
MIC (Candida albicans [3]): > 312 µM
MIC (Aspergillus terreus): > 312 µM
MIC (Candida albicans [4]): > 312 µM
MIC (Candida albicans [5]): > 312 µM
MIC (Candida albicans [6]): > 312 µM
MIC (Aspergillus nidulans): > 312 µM
MIC (Candida albicans [1]): > 312 µM
MIC (Candida albicans [7]): > 312 µM
MIC (Aspergillus flavus): > 312 µM
MIC (Candida parapsilosis): > 312 µM
MIC (Candida albicans [8]): > 312 µM
MIC (Pichia kudriavzevii): > 312 µM
MIC (Nakaseomyces glabratus): > 312 µM

CCCCCCCCN1CCNCC1
MIC (Candida albicans [3]): > 158 µM
MIC (Aspergillus terreus): > 158 µM
MIC (Candida albicans [4]): > 158 µM
MIC (Candida albicans [5]): > 158 µM
MIC (Candida albicans [6]): > 158 µM
MIC (Aspergillus nidulans): > 158 µM
MIC (Candida albicans [1]): > 158 µM
MIC (Candida albicans [7]): > 158 µM
MIC (Aspergillus flavus): > 158 µM
MIC (Candida parapsilosis): > 158 µM
MIC (Candida albicans [8]): > 158 µM
MIC (Pichia kudriavzevii): > 158 µM
MIC (Nakaseomyces glabratus): > 158 µM

Fc1ccc(C2(Cn3cncn3)CO2)c(F)c1 (stereo unspecified)
MIC (Candida albicans [3]): > 132 µM
MIC (Aspergillus terreus): > 132 µM
MIC (Candida albicans [4]): > 132 µM
MIC (Candida albicans [5]): > 132 µM
MIC (Candida albicans [6]): > 132 µM
MIC (Aspergillus nidulans): > 132 µM
MIC (Candida albicans [1]): > 132 µM
MIC (Candida albicans [7]): > 132 µM
MIC (Aspergillus flavus): > 132 µM
MIC (Candida parapsilosis): > 132 µM
MIC (Candida albicans [8]): > 132 µM
MIC (Pichia kudriavzevii): > 132 µM
MIC (Nakaseomyces glabratus): > 132 µM

CCCCCCCCCCCN1CCNCC1
MIC (Candida albicans [3]): 64.8 µM (≈ 15.6 µg/mL)
MIC (Aspergillus terreus): 64.8 µM (≈ 15.6 µg/mL)
MIC (Candida albicans [4]): 64.8 µM (≈ 15.6 µg/mL)
MIC (Candida albicans [5]): 32.4 µM (≈ 7.79 µg/mL)
MIC (Candida albicans [6]): 32.4 µM (≈ 7.79 µg/mL)
MIC (Aspergillus nidulans): 64.8 µM (≈ 15.6 µg/mL)
MIC (Candida albicans [1]): 32.4 µM (≈ 7.79 µg/mL)
MIC (Candida albicans [7]): 32.4 µM (≈ 7.79 µg/mL)
MIC (Aspergillus flavus): 130 µM (≈ 31.2 µg/mL)
MIC (Candida parapsilosis): 32.4 µM (≈ 7.79 µg/mL)
MIC (Candida albicans [8]): 32.4 µM (≈ 7.79 µg/mL)
MIC (Pichia kudriavzevii): 32.4 µM (≈ 7.79 µg/mL)
MIC (Nakaseomyces glabratus): 32.4 µM (≈ 7.79 µg/mL)

OC(CNCCN1CCOCC1)(Cn1cncn1)c1ccc(F)cc1F (stereo unspecified)
MIC (Candida albicans [3]): 85.2 µM (≈ 31.3 µg/mL)
MIC (Aspergillus terreus): > 85.2 µM
MIC (Candida albicans [4]): > 85.2 µM
MIC (Candida albicans [5]): > 85.2 µM
MIC (Candida albicans [6]): 85.2 µM (≈ 31.3 µg/mL)
MIC (Aspergillus nidulans): > 85.2 µM
MIC (Candida albicans [1]): > 85.2 µM
MIC (Candida albicans [7]): 85.2 µM (≈ 31.3 µg/mL)
MIC (Aspergillus flavus): > 85.2 µM
MIC (Candida parapsilosis): 85.2 µM (≈ 31.3 µg/mL)
MIC (Candida albicans [8]): 85.2 µM (≈ 31.3 µg/mL)
MIC (Pichia kudriavzevii): > 85.2 µM
MIC (Nakaseomyces glabratus): 85.2 µM (≈ 31.3 µg/mL)

CCCCCCCCCCCCCCN1CCOCC1
MIC (Candida albicans [3]): > 110 µM
MIC (Aspergillus terreus): > 110 µM
MIC (Candida albicans [4]): > 110 µM
MIC (Candida albicans [5]): > 110 µM
MIC (Candida albicans [6]): > 110 µM
MIC (Aspergillus nidulans): > 110 µM
MIC (Candida albicans [1]): > 110 µM
MIC (Candida albicans [7]): > 110 µM
MIC (Aspergillus flavus): > 110 µM
MIC (Candida parapsilosis): > 110 µM
MIC (Candida albicans [8]): > 110 µM
MIC (Pichia kudriavzevii): > 110 µM
MIC (Nakaseomyces glabratus): > 110 µM

CCCCCCCCCCCCCN1CCNCC1
MIC (Candida albicans [3]): 7.2 µM (≈ 1.93 µg/mL)
MIC (Aspergillus terreus): 7.2 µM (≈ 1.93 µg/mL)
MIC (Candida albicans [4]): 7.2 µM (≈ 1.93 µg/mL)
MIC (Candida albicans [5]): 7.2 µM (≈ 1.93 µg/mL)
MIC (Candida albicans [6]): 3.6 µM (≈ 0.967 µg/mL)
MIC (Aspergillus nidulans): 3.6 µM (≈ 0.967 µg/mL)
MIC (Candida albicans [1]): 3.6 µM (≈ 0.967 µg/mL)
solubility [9]: Soluble
MIC (Candida albicans [7]): 3.6 µM (≈ 0.967 µg/mL)
solubility [10]: Soluble
MIC (Aspergillus flavus): 7.2 µM (≈ 1.93 µg/mL)
MIC (Candida parapsilosis): 7.2 µM (≈ 1.93 µg/mL)
MIC (Candida albicans [8]): 7.2 µM (≈ 1.93 µg/mL)
MIC (Pichia kudriavzevii): 3.6 µM (≈ 0.967 µg/mL)
MIC (Nakaseomyces glabratus): 1.8 µM (≈ 0.483 µg/mL)

OC(CN1CCOCC1)(Cn1cncn1)c1ccc(F)cc1F (stereo unspecified)
MIC (Candida albicans [3]): > 96.5 µM
MIC (Aspergillus terreus): 48.1 µM (≈ 15.6 µg/mL)
MIC (Candida albicans [4]): 96.5 µM (≈ 31.3 µg/mL)
MIC (Candida albicans [5]): 24 to 96.5 µM (≈ 7.78 to 31.3 µg/mL)
MIC (Candida albicans [6]): > 96.5 µM
MIC (Aspergillus nidulans): 6 µM (≈ 1.95 µg/mL)
MIC (Candida albicans [1]): 12 to 96.5 µM (≈ 3.89 to 31.3 µg/mL)
MIC (Candida albicans [7]): > 96.5 µM
MIC (Aspergillus flavus): 24 µM (≈ 7.78 µg/mL)
MIC (Candida parapsilosis): > 96.5 µM
MIC (Candida albicans [8]): > 96.5 µM
MIC (Pichia kudriavzevii): > 96.5 µM
MIC (Nakaseomyces glabratus): 96.5 µM (≈ 31.3 µg/mL)

From ChEMBL document CHEMBL4024783, “Alkylated Piperazines and Piperazine-Azole Hybrids as Antifungal Agents” (J Med Chem, 2018)
